Screening data as filed in PubChem BioAssay.
FN deposit inh: inhibitors of fibronectin matrix deposition, primary screen, AH1F cells, Alexa488-fibronectin fluorescence, plate reader; AH1F fibroblasts, overnight; inhibition, % at 12.6 µM; 0.086% of 350,000 active;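 active = mean inhibition across replicates of 30% or more, regardless of how many single replicates reach that level; inconclusive = mean under 30% yet at least half of replicates reach 30%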
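Assay system: AH1F fibroblasts assembling fluorescent fibronectin matrix; Amount: 10000 AH1F cells per well; Buffer or medium: DMEM, 2% serum; Probe or stimulus: Alexa488-fibronectin, 24 nM final in well; Doses: single compound dose, delivered by pin transfer; Incubation: 1 h adhesion, overnight exposure; Measured by: fluorescence 485/525 nm; Read-out: fibronectin deposition inhibition.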
EWS-Fli block: EWS/Fli-driven NR0B1 reporter inhibitors, primary screen, A673 cells, NR0B1 luciferase, luminescence, MLPCN library; viability-normalised; inhibition, % at 12.6 µM; 0.67% of 350,000 active; AID 651661, 2012;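 active = mean inhibition of at least 50% after viability correction, with every replicate also passing that limit; inconclusive = mean reaches 50% but only one of two replicates passes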;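 note: firefly luciferase signal divided by Alamar Blue viability fluorescence both relative to DMSO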
PGC1a acetyl inh: inhibitors of PGC1a acetylation signal, primary screen, cell-based, U2OS, AlphaScreen, inhibitor mode; 0.17% of 350,000 active; inhibition, % at 15.6 µM; AlphaScreen anti-acetyl-lysine; with virally co-expressed GCN5 acetyltransferase;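 active = every replicate shows inhibition of at least 40%; inconclusive = mean inhibition at least 40% but some replicate below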
HIV Env fusion: inhibitors of HIV-1 Env-driven cell-cell fusion, primary screen, HeLa-JRFL effector, CEM21 target cells, luciferase. inhibition, % at 12.3 µM. 1.1% of 360,000 active;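 active = mean replicate inhibition score of at least 50 and every replicate individually at or above 50; inconclusive = only one of the two criteria met; inactive = mean below 50 and not all replicates reaching 50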
CFTR F508del cor: F508del CFTR correction, initial screen, CFBE line, single point; 0.36% of 350,000 active; AID 720511, 2013; CFBE cells, YFP halide quenching; stimulated with forskolin plus potentiator P3; % fluorescence drop versus neutral controls; activity (quench increase), % at 7.58 µM;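 active = mean added fluorescence quench of at least 8% versus neutral control, with both replicates also reaching 8%; inconclusive = only one of the mean or replicate conditions met; inactive = mean below 8% and not both replicates reaching 8%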;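 note: cells transiently co-express mutant CFTR-F508del with the halide-sensitive YFP; corrector assay measuring rescue of mutant channel to the surface after 24 h compound exposure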
PAX8 inh HTS: inhibitors of PAX8-driven TPO luciferase reporter, primary screen, RMG-I cells, single concentration; inhibition, % at 12.6 µM; SteadyGlo, 24 h; 1.2% of 360,000 active;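 active = mean replicate inhibition at least 60% with every replicate also reaching 60%; inconclusive = only one of the two criteria is met; inactive = mean below 60% and not all replicates reaching 60%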;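 note: luciferase light reporting Pax8 driven TPO promoter activity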
Hits are given with their value; n = inactive; u = inconclusive; x = not tested or not shown; ! = repeats disagree. This is a sample that favours compounds with a hit; in the whole collection about 2.3% have one here.

SMILES | FN deposit inh | EWS-Fli block | PGC1a acetyl inh | HIV Env fusion | CFTR F508del cor | PAX8 inh HTS
CC(C)(C)c1cc([N+](=O)[O-])cc(C(C)(C)C)c1O | n | n | x | 58 | n | 67
COC(=O)[C@@H]1[C@@H](CO)[C@@H]2Cn3c(ccc(-c4ccncc4)c3=O)[C@H]1N2S(=O)(=O)c1ccccc1F | x | n | x | x | n | n
CCOC(=O)[C@@H]1[C@@H]2NC(=S)N[C@@]1(C)Oc1ccccc12 | x | n | n | n | n | x
N#Cc1cccc(-c2ccc([C@H]3[C@H](CO)N4CCCCN(C(=O)Cc5cccnc5)C[C@@H]34)cc2)c1 | x | n | n | x | n | n
CCC1(CC)C(=O)N(C)C(=O)NC1=NC | n | n | n | n | n | n
COc1cc2c(cc1C=O)OCO2 | n | n | x | n | n | n
COC(=O)C1=C(c2cc3ccccc3o2)C[C@@H]2CC[C@H]1N2C(=O)N1CCCCC1 | n | 58 | n | n | n | n
C[n+]1ccc(-c2ccccc2)c2ccccc21 | n | n | n | n | n | n
Cc1cc(C)n(-c2ccc(NN=C(C#N)C#N)cc2)n1 | n | n | u | n | n | n
C=CCn1c(O)c(/C=C2/C=CC=N2)c(=O)[nH]c1=O | n | n | n | n | x | n
CN(C)c1ccc(/C=C/C=C/c2sc3ccccc3[n+]2C)cc1 | n | n | n | u | n | 84
CN1C(=O)NC(=O)C2(CCCC2)C1=O | n | n | n | n | 10 | n
Cc1ccc2nc(-c3ccc(CN4CCC(n5c(=O)[nH]c6ccccc65)CC4)cc3)c(-c3ccccc3)nc2c1 | x | n | x | n | n | 65
Nc1ncnc2c1ccn2[C@@H]1O[C@H](CO)[C@@H](O)[C@H]1O | x | 56 | n | x | n | x
CC=Cc1ccc2n(c1=O)C[C@@H]1[C@@H](CO)[C@H](C(=O)OC)[C@H]2N1CC1CCOCC1 (mixture of isomers) | x | n | x | n | x | n
COC(=O)C1=C(c2cc3ccccc3o2)C[C@@H]2CC[C@H]1N2C(=O)N1CCCC1 | n | n | n | n | n | n
C[C@H](Cc1ccc(OCC(=O)O)cc1)NC[C@H](O)c1cccc(Cl)c1 | n | n | x | n | n | n
N#CC(C#N)=NNc1ccc(-n2ccc(C(F)(F)F)n2)cc1 | n | n | n | n | n | 94
C/C=C(\C)C(=O)N[C@@H](c1ccccc1)[C@@H](O)C(=O)O[C@H]1C[C@@]2(O)[C@@H](OC(=O)c3ccccc3)C3[C@](C)(C(=O)[C@H](O)C(=C1C)C2(C)C)[C@@H](O)C[C@H]1OC[C@@]31OC(C)=O (stereo partly specified) | x | 57 | n | x | n | x
CCCN1[C@@H]2Cn3c(ccc(-c4ccccc4)c3=O)[C@H]1[C@@H](C(=O)OC)[C@@H]2CO | x | n | x | x | n | n
CC[n+]1c(/C=C/N(C)c2ccccc2)sc2ccc(Cl)cc21 | n | x | n | 79 | x | x
NC(=S)c1cn(C2OC(CO)C(O)C2O)c2ncnc(N)c12 (stereo unspecified) | n | n | x | 90 | n | 108
Cc1c(C(=O)c2cccc3ccccc23)c2cccc3c2n1[C@H](CN1CCOCC1)CO3 | n | n | x | n | n | 101
COC(=O)C[C@@H]1CC[C@H]2NC[C@@H](O)COC[C@@H]2O1 | n | n | n | n | n | n
COC(=O)C12OCC34C(CC5C(C)=C(O)C(=O)CC5(C)C3C(O)C1O)OC(=O)C(OC(=O)/C=C(\C)C(C)C)C24 (stereo unspecified) | n | n | 86 | 84 | n | 96
SMILES | FN deposit inh | EWS-Fli block | PGC1a acetyl inh | HIV Env fusion | CFTR F508del cor | PAX8 inh HTS
C=CCN1C(=O)/C(=C/c2ccc(N3CCOCC3)o2)C(=O)NC1=S | n | x | x | n | x | n
COc1ccc(C#Cc2ccc([C@H]3[C@@H](CO)N4CCCCN(C(=O)Cc5cccnc5)C[C@@H]34)cc2)cc1 | x | n | n | x | n | n
O=c1[nH]c(=O)n(Cc2ccccc2Cl)c(O)c1/C=C1/C=CC=N1 | n | 60 | x | n | n | n
C/C=C(\C)C(=O)N[C@@H](c1ccccc1)[C@@H](O)C(=O)O[C@H]1C[C@@]2(O)[C@@H](OC(=O)c3ccccc3)C3[C@](C)(C(=O)[C@H](OC(C)=O)C(=C1C)C2(C)C)[C@@H](O)C[C@H]1OC[C@@]31OC(C)=O (stereo partly specified) | x | 58 | n | x | n | x
C=C1C(=O)O[C@@H]2C[C@@H](C)[C@@H]3C=CC(=O)[C@@]3(C)[C@@H](O)[C@H]12 | 50 | 58 | 47 | x | 13 | 112
CC(Cc1ccc(O)cc1)NCC(O)c1cc(O)cc(O)c1 (stereo unspecified) | n | n | n | 74 | n | n
CCN1[C@@H]2c3ccc(-c4cccc(OC)c4)c(=O)n3C[C@H]1[C@H](CO)[C@H]2C(=O)OC | x | n | x | x | n | n
CC(=O)c1c(C)n(C2CCCCC2)c2ccc(O)cc12 | n | n | 55 | 62 | n | n
O=C1NC(=O)C(=Cc2ccc(N3CCOCC3)o2)C(=O)N1 | n | n | n | n | 9.2 | n
O=C(Cc1ccccn1)N1CC2(C1)[C@@H](c1ccccc1)[C@@H](CO)N2Cc1ccccn1 | x | n | n | x | n | n
CC[n+]1c(/C=C/C=C/c2ccc(N(C)C)cc2)sc2ccccc21 | n | n | n | n | n | 80
CC(=O)O[C@@]12CO[C@@H]1C[C@H](O)[C@@]1(C)C(=O)[C@H](O)C3=C(C)[C@@H](O)C[C@@](O)([C@@H](OC(=O)c4ccccc4)C12)C3(C)C (stereo partly specified) | x | n | n | x | n | x
COc1cc([C@@H]2c3cc4c(cc3[C@@H](OC)[C@H]3COC(=O)[C@H]23)OCO4)cc(OC)c1O | n | 63 | x | n | 9.3 | n
O=C(c1ccc(CNS(=O)(=O)c2ccc(Br)cc2)cc1)N1CCC2(CC1)OCCO2 | n | n | n | x | n | 64
c1ccc2c[n+](CCCCCCCCCC[n+]3ccc4ccccc4c3)ccc2c1 | n | n | x | u | n | 81
CC(=O)c1c(C)n(Cc2ccccc2)c2ccc(O)cc12 | n | n | n | n | n | n
CN(C)c1ccc(/C=C/c2cc[n+](C)c3ccccc23)cc1 | n | n | n | n | n | 95
FC(F)(F)CN1C[C@@H]2N[C@H](C1)C2c1ccc(Br)cc1 (stereo partly specified) | n | x | x | x | x | x
CCC(COC(=O)c1cc(OC)c(OC)c(OC)c1)(c1ccccc1)N(C)C (stereo unspecified) | n | n | n | n | 9.0! | n
C/C=C/c1ccc(C2[C@@H]3CN(Cc4cccnc4)C[C@H]2N3)cc1 (stereo partly specified) | n | n | n | x | n | n
CCC(=O)N1[C@@H]2c3ccc(-c4cccc(F)c4)c(=O)n3C[C@H]1[C@H](CO)[C@H]2C(=O)OC | x | n | x | x | n | n
